Measured values reported in ChEMBL document CHEMBL3259570, “4-([1,2,4]Triazolo[1,5-a]pyridin-6-yl)-5(3)-(6-methylpyridin-2-yl)imidazole and -pyrazole derivatives as potent and selective inhibitors of transforming growth factor-β type I receptor kinase” (Bioorg Med Chem, 2014).

Legend:
TGF-beta receptor type-1 = target: T1, TGF-beta receptor type-1 (Homo sapiens, UniProt P36897); experiment: Inhibition of GST-fused recombinant human ALK5 expressed in baculovirus-infected insect Sf9 cells using casein as substrate by radioisotope-based assay
T1 sequence (P36897 whole entry): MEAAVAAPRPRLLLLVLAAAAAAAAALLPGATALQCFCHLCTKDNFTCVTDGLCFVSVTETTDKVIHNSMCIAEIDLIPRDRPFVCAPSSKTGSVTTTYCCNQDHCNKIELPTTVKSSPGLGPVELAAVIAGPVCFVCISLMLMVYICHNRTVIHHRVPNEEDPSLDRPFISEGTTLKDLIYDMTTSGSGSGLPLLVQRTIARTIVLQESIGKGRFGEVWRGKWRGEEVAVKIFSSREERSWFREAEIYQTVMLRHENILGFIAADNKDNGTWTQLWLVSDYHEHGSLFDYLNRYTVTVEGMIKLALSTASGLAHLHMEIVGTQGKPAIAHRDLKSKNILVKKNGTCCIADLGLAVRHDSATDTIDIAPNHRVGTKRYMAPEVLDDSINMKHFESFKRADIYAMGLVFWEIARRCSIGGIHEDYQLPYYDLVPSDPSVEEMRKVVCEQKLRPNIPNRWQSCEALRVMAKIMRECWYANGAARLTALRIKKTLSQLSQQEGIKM

[1] = target: Mitogen-activated protein kinase 14 (Homo sapiens, UniProt Q16539); experiment: Inhibition of recombinant human p38-alpha expressed in Escherichia coli using ATF2 as substrate by radioisotope-based assay
Homo sapiens = species: Homo sapiens; experiment: Selectivity index, ratio of IC50 for recombinant human p38-alpha to IC50 for GST-fused recombinant human ALK5
Outline: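 Ratio of p38α IC50 to ALK5 IC50. ALK5 was a human recombinant GST-fusion protein expressed in Sf9 insect cells via baculovirus. p38α was […] human recombinant protein expressed in E. coli and purified on Ni-NTA agarose. Both were run in a radioisotopic ³³P protein kinase assay (³³PanQinase), with casein as the ALK5 substrate and ATF2 as the p38α substrate.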

[2] = Retention time of the compound in rat bile treated with [14C]-EW-7197, po by LC-MS analysis; assay type: ADME, organism-based
[3] = Drug level in rat urine treated with [14C]-EW-7197, po by LC-MS analysis; assay type: ADME, organism-based; details: in vivo
[4] = Retention time of the compound in rat urine treated with [14C]-EW-7197, po by LC-MS analysis; assay type: ADME, organism-based
[5] = Drug level in rat bile treated with [14C]-EW-7197, po by LC-MS analysis; assay type: ADME, organism-based; details: in vivo
[6] = Drug level in rat feces treated with [14C]-EW-7197, po by LC-MS analysis; assay type: ADME, organism-based; details: in vivo
Plasma [7] = experiment: Drug level in rat plasma treated with [14C]-EW-7197, po by LC-MS analysis; assay type: ADME, organism-based; details: in vivo
Plasma [8] = experiment: Retention time of the compound in rat plasma treated with [14C]-EW-7197, po by LC-MS analysis; assay type: ADME, organism-based
[9] = target: T2, TGF-beta receptor type-1 (Homo sapiens) (UniProt P36897); experiment: Potency index, ratio of SB-505124 IC50 to compound IC50 for GST-fused recombinant human ALK5 expressed in baculovirus-infected insect Sf9 cells
T2 sequence (whole entry): T1 sequence (P36897 whole entry)

[10] = Drug metabolism in po dosed rat urine assessed as formation of 4-([1,2,4]triazolo[1,5-a]pyridin-6-yl)-5-(6-methylpyridin-2-yl)-1H-imidazole-2-carboxylic acid by LC-MS analysis; assay type: ADME, organism-based; details: in vivo
Plasma [11] = experiment: Retention time of the compound in po dosed rat plasma by LC-MS analysis; assay type: ADME, organism-based; details: in vivo
[12] = Drug metabolism in po dosed rat bile assessed as formation of 4-([1,2,4]triazolo[1,5-a]pyridin-6-yl)-5-(6-methylpyridin-2-yl)-1H-imidazole-2-carboxylic acid by LC-MS analysis; assay type: ADME, organism-based; details: in vivo
[13] = Drug metabolism in po dosed rat feces assessed as formation of 4-([1,2,4]triazolo[1,5-a]pyridin-6-yl)-5-(6-methylpyridin-2-yl)-1H-imidazole-2-carboxylic acid by LC-MS analysis; assay type: ADME, organism-based; details: in vivo
Plasma [14] = experiment: Drug metabolism in po dosed rat plasma assessed as formation of 4-([1,2,4]triazolo[1,5-a]pyridin-6-yl)-5-(6-methylpyridin-2-yl)-1H-imidazole-2-carboxylic acid by LC-MS analysis; assay type: ADME, organism-based; details: in vivo
[15] = Drug metabolism in po dosed rat urine assessed as formation of (4-([1,2,4]triazolo[1,5-a]pyridin-6-yl)-5-(6-methylpyridin-2-yl)-1H-imidazol-2-yl)methanol by LC-MS analysis; assay type: ADME, organism-based; details: in vivo
Plasma [16] = experiment: Drug metabolism in po dosed rat plasma assessed as formation of (4-([1,2,4]triazolo[1,5-a]pyridin-6-yl)-5-(6-methylpyridin-2-yl)-1H-imidazol-2-yl)methanol by LC-MS analysis; assay type: ADME, organism-based; details: in vivo
[17] = Drug metabolism in po dosed rat feces assessed as formation of (4-([1,2,4]triazolo[1,5-a]pyridin-6-yl)-5-(6-methylpyridin-2-yl)-1H-imidazol-2-yl)methanol by LC-MS analysis; assay type: ADME, organism-based; details: in vivo
[18] = Drug metabolism in po dosed rat urine assessed as formation of 4-([1,2,4]triazolo[1,5-a]pyridin-6-yl)-5-(6-methylpyridin-2-yl)-1H-imidazol-2-ol by LC-MS analysis; assay type: ADME, organism-based; details: in vivo
Plasma [19] = experiment: Drug metabolism in po dosed rat plasma assessed as formation of 4-([1,2,4]triazolo[1,5-a]pyridin-6-yl)-5-(6-methylpyridin-2-yl)-1H-imidazole-2-carbaldehyde by LC-MS analysis; assay type: ADME, organism-based; details: in vivo
[20] = Drug metabolism in po dosed rat bile assessed as formation of 4-([1,2,4]triazolo[1,5-a]pyridin-6-yl)-5-(6-methylpyridin-2-yl)-1H-imidazole-2-carbaldehyde by LC-MS analysis; assay type: ADME, organism-based; details: in vivo
[21] = Drug metabolism in po dosed rat feces assessed as formation of 4-([1,2,4]triazolo[1,5-a]pyridin-6-yl)-5-(6-methylpyridin-2-yl)-1H-imidazole-2-carbaldehyde by LC-MS analysis; assay type: ADME, organism-based; details: in vivo

Mitogen-activated protein kinase 14, sequence (Q16539 whole entry, the tested form may be a part): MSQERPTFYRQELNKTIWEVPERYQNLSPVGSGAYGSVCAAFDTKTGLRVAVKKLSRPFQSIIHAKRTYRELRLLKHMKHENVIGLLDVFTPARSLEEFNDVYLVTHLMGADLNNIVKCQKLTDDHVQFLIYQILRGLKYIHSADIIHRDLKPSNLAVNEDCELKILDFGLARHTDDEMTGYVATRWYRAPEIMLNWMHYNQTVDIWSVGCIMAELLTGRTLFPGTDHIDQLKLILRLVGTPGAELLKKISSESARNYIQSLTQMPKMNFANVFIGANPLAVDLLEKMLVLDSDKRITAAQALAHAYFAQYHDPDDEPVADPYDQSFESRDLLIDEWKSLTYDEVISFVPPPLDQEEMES

SMILES: Cc1cccc(-c2nn(CC(=O)Nc3cccc(C#N)c3)cc2-c2ccc3ncnn3c2)n1
- IC50 (TGF-beta receptor type-1): 27 nM
- IC50 [1]: > 10000 nM
- Ratio IC50 (Homo sapiens): > 370

SMILES: Cc1cccc(-c2[nH]c(Cc3cccc(C(N)=O)c3)nc2-c2ccc3nccnc3c2)n1
- Ratio IC50 (Homo sapiens): 28

SMILES: Cc1cccc(-c2[nH]c(O)nc2-c2ccc3ncnn3c2)n1
- Retention_time [2]: 54.56 min
- Drug metabolism [3]: metabolite_detected

SMILES: Cc1cccc(-c2[nH]c(CNC(=O)c3ccccc3F)nc2-c2ccc3ncnn3c2)n1
- IC50 (TGF-beta receptor type-1): 37 nM
- IC50 [1]: > 10000 nM
- Ratio IC50 (Homo sapiens): > 270

SMILES: Cc1cccc(-c2[nH]c(C=O)nc2-c2ccc3ncnn3c2)n1
- Retention_time [4]: 62.37 min
- Drug metabolism [5]: metabolite_detected
- Drug metabolism [6]: metabolite_detected
- Drug metabolism (Plasma [7]): metabolite_detected

SMILES: Cc1cccc(-c2[nH]c(CNC(=O)c3cccc(C#N)c3)nc2-c2ccc3ncnn3c2)n1
- IC50 (TGF-beta receptor type-1): 90 nM
- IC50 [1]: > 10000 nM
- Ratio IC50 (Homo sapiens): > 111

SMILES: Cc1cccc(-c2nn(CC(=O)Nc3ccccc3)cc2-c2ccc3ncnn3c2)n1
- IC50 (TGF-beta receptor type-1): 78 nM
- IC50 [1]: > 10000 nM
- Ratio IC50 (Homo sapiens): > 128

SMILES: Cc1cccc(-c2[nH]c(CNC(=S)c3cccc(C(N)=O)c3)nc2-c2ccc3ncnn3c2)n1
- IC50 (TGF-beta receptor type-1): 22 nM
- IC50 [1]: 2830 nM
- Ratio IC50 (Homo sapiens): 129

SMILES: Cc1cccc(-c2nn(CC(=S)Nc3ccccc3F)cc2-c2ccc3ncnn3c2)n1
- IC50 (TGF-beta receptor type-1): 29 nM
- IC50 [1]: 5210 nM
- Ratio IC50 (Homo sapiens): 180

SMILES: Cc1cccc(-c2[nH]c(CNC(=S)c3cccc(C#N)c3)nc2-c2ccc3ncnn3c2)n1
- IC50 (TGF-beta receptor type-1): 36 nM
- IC50 [1]: 1490 nM
- Ratio IC50 (Homo sapiens): 41

SMILES: Cc1cccc(-c2[nH]c(C(=O)O)nc2-c2ccc3ncnn3c2)n1
- Retention_time (Plasma [8]): 24.43 min
- Drug metabolism [3]: metabolite_detected
- Drug metabolism [5]: metabolite_detected
- Drug metabolism [6]: metabolite_detected

SMILES: Cc1cccc(-c2[nH]c(CN)nc2-c2ccc3ncnn3c2)n1
- Retention_time [2]: 68.77 min

SMILES: Cc1cccc(-c2nn(CC(=S)Nc3cccc(C#N)c3)cc2-c2ccc3ncnn3c2)n1
- IC50 (TGF-beta receptor type-1): 18 nM
- IC50 [1]: 5110 nM
- Ratio IC50 (Homo sapiens): 284
- Ratio IC50 [9]: 3

SMILES: Cc1cccc(-c2nn(CC(=O)Nc3cccc(C(N)=O)c3)cc2-c2ccc3ncnn3c2)n1
- IC50 (TGF-beta receptor type-1): 36 nM
- IC50 [1]: > 10000 nM
- Ratio IC50 (Homo sapiens): > 278

SMILES: Cc1cccc(-c2[nH]c(CNC(=S)c3ccccc3F)nc2-c2ccc3ncnn3c2)n1
- IC50 (TGF-beta receptor type-1): 27 nM
- IC50 [1]: 1050 nM
- Ratio IC50 (Homo sapiens): 39

SMILES: Cc1cccc(-c2[nH]c(CNc3ccccc3F)nc2-c2ccc3ncnn3c2)n1 [VACTOSERTIB]
- Drug metabolism [10]: metabolite_detected
- Retention_time (Plasma [11]): 71.53 min
- Drug metabolism [12]: metabolite_detected
- Drug metabolism [13]: metabolite_detected
- Drug metabolism (Plasma [14]): metabolite_detected
- Drug metabolism [15]: metabolite_detected
- Drug metabolism (Plasma [16]): metabolite_detected
- Drug metabolism [17]: metabolite_detected
- Drug metabolism [18]: metabolite_detected
- Drug metabolism (Plasma [19]): metabolite_detected
- Drug metabolism [20]: metabolite_detected
- Drug metabolism [21]: metabolite_detected

SMILES: Cc1cccc(-c2[nH]c(CNC(=O)c3ccccc3)nc2-c2ccc3ncnn3c2)n1
- IC50 (TGF-beta receptor type-1): 57 nM
- IC50 [1]: > 10000 nM
- Ratio IC50 (Homo sapiens): > 175

SMILES: Cc1cccc(-c2[nH]c(CNC(=S)c3ccccc3)nc2-c2ccc3ncnn3c2)n1
- IC50 (TGF-beta receptor type-1): 48 nM
- IC50 [1]: 3770 nM
- Ratio IC50 (Homo sapiens): 79

SMILES: Cc1cccc(-c2nn(CC(=O)Nc3ccccc3F)cc2-c2ccc3ncnn3c2)n1
- IC50 (TGF-beta receptor type-1): 85 nM
- IC50 [1]: > 10000 nM
- Ratio IC50 (Homo sapiens): > 118

SMILES: Cc1cccc(-c2[nH]c(CO)nc2-c2ccc3ncnn3c2)n1
- Retention_time [2]: 53.65 min
- Drug metabolism [3]: metabolite_detected
- Drug metabolism [6]: metabolite_detected
- Drug metabolism (Plasma [7]): metabolite_detected

SMILES: Cc1cccc(-c2[nH]c(CNC(=O)c3cccc(C(N)=O)c3)nc2-c2ccc3ncnn3c2)n1
- IC50 (TGF-beta receptor type-1): 106 nM
- IC50 [1]: > 10000 nM
- Ratio IC50 (Homo sapiens): > 94
